Test results as given in ChEMBL document CHEMBL1811848 (Bioorg Med Chem Lett, 2011).
Activity calls are given as the source filed them. No cut-off for these calls is given here.

Legend:
[1] = molecular target: T1, Peroxisome proliferator-activated receptor alpha (Homo sapiens) (UniProt Q07869); experiment: Transactivation of human PPARalpha expressed in human HepG2 cells co-transfected with PPRE3-TK-Luc by luciferase reporter gene assay relative to WY14643; assay type: cell-based
T1 sequence (whole entry): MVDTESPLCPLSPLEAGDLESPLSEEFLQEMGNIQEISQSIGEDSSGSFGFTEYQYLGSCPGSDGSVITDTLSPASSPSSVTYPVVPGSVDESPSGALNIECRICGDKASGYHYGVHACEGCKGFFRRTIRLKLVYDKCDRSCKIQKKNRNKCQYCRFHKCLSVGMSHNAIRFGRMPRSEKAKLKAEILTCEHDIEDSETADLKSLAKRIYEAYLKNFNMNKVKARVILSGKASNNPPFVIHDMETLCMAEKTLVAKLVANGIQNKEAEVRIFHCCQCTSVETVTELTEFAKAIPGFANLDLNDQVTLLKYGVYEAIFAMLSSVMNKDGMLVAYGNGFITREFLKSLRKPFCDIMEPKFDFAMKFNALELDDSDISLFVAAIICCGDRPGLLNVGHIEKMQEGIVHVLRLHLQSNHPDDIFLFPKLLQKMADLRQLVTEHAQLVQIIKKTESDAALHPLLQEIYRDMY
Method in brief: (§1)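 Same HepG2 hPPARα or hPPARγ / PPRE3-TK-luc luciferase transactivation assay. Efficacy expressed as percent of maximal response, normalized to 100% for the reference agonist: WY-14643 for α, rosiglitazone for γ.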

[2] = molecular target: T2, Peroxisome proliferator-activated receptor gamma (Homo sapiens, UniProt P37231); experiment: Transactivation of human PPARgamma expressed in human HepG2 cells co-transfected with PPRE3-TK-Luc by luciferase reporter gene assay; assay type: cell-based
T2 sequence (P37231 whole entry): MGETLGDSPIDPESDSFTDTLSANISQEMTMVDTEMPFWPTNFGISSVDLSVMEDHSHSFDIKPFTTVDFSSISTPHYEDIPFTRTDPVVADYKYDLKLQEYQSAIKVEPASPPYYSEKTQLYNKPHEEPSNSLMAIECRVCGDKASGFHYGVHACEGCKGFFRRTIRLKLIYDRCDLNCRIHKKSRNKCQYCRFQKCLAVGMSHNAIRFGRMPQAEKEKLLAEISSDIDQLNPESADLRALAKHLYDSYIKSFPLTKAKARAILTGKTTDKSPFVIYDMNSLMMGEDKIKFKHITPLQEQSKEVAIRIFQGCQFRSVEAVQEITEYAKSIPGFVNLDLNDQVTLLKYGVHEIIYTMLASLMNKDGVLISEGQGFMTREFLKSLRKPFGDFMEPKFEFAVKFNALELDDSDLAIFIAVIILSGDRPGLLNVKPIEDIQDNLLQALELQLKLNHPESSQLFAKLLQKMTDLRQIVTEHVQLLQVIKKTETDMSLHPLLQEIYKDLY
Method in brief: (§2)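 HepG2 cells transfected with pSG5 vector carrying hPPARα, hPPARγ or hPPARδ cDNA, co-transfected with PPRE3-TK-luc. Firefly luciferase activity measured with a commercial kit. β-galactosidase activity read on an ELISA reader. Controls: WY14643 (α), rosiglitazone (γ), GW501516 (δ).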

[3] = molecular target: T3, Peroxisome proliferator-activated receptor gamma (Homo sapiens) (UniProt P37231); experiment: Transactivation of human PPARgamma expressed in human HepG2 cells co-transfected with PPRE3-TK-Luc by luciferase reporter gene assay relative to Rosiglitazone; assay type: cell-based; method in brief: as §1
T3 sequence (whole entry): T2 sequence (P37231 whole entry)

[4] = molecular target: T4, Peroxisome proliferator-activated receptor delta (Homo sapiens) (UniProt Q03181); experiment: Transactivation of human PPARdelta expressed in human HepG2 cells co-transfected with PPRE3-TK-Luc by luciferase reporter gene assay; assay type: cell-based; method in brief: as §2
T4 sequence (whole entry): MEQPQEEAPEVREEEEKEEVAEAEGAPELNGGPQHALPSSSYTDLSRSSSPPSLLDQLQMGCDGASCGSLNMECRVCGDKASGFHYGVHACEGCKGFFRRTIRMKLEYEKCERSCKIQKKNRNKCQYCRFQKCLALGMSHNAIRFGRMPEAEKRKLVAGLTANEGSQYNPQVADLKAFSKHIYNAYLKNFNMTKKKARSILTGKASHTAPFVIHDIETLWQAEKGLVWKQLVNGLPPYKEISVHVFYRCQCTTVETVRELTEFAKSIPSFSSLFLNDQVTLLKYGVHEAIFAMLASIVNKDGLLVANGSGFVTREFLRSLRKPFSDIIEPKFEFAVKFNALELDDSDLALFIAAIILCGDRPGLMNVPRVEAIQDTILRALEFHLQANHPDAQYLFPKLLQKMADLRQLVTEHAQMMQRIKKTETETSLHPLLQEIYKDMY

[5] = system: Mus musculus; experiment: Reduction in serum triglyceride level in Swiss albino mouse at 10 mg/kg, po administered for 6 days relative to control; assay type: functional; parameters: scale not given: the % may be the effect or the level left
Method in brief: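 Male Swiss albino mice aged 6–8 weeks were given 10 mg/kg/day orally for 6 days. Serum triglyceride was expressed as % change versus vehicle controls, mean of n = 6.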

[6] = molecular target: T5, Peroxisome proliferator-activated receptor alpha (Homo sapiens, UniProt Q07869); experiment: Transactivation of human PPARalpha expressed in human HepG2 cells co-transfected with PPRE3-TK-Luc by luciferase reporter gene assay; assay type: cell-based
T5 sequence (Q07869 whole entry): T1 sequence (whole entry)

[7] = system: Mus musculus; experiment: Antihyperglycemic activity in db/db mouse assessed as reduction in glucose level at 3 mg/kg/day, po administered for 6 days relative to control; assay type: functional; parameters: scale not given: the % may be the effect or the level left
Method in brief: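 Male db/db mice aged 6–8 weeks were dosed orally once daily for 6 days. Plasma glucose was then measured and expressed as % change versus vehicle-treated controls.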

Structure (SMILES): CCO[C@@H](Cc1ccc(OCc2nc(-c3sccc3C)oc2C)cc1)C(=O)O
- Emax [1]: 106%
- EC50 [2]: 0.3 pM
- Emax [3]: 88%
- Activity [4]: inactive
- Activity [5]: 72%

Structure (SMILES): CCO[C@@H](Cc1ccc(OCc2nc(-c3ccc(-c4ccccc4)s3)oc2C)cc1)C(=O)O
- EC50 [6]: 20000 pM
- Emax [1]: 93%
- EC50 [2]: 3000 pM
- Emax [3]: 104%
- Activity [4]: inactive
- Activity [5]: 57%

Structure (SMILES): CCO[C@@H](Cc1ccc(OCCc2nc(-c3sccc3C)oc2C)cc1)C(=O)O
- Emax [1]: 96%
- EC50 [2]: 0.1 pM
- Emax [3]: 192%
- Activity [4]: inactive
- Activity [5]: 67%

Structure (SMILES): CCO[C@@H](Cc1ccc(OCCc2nc(-c3cccs3)oc2C)cc1)C(=O)O
- EC50 [6]: 100 pM
- Emax [1]: 126%
- EC50 [2]: 50 pM
- Emax [3]: 104%
- Activity [4]: inactive
- Activity [5]: 78%

Structure (SMILES): CCO[C@@H](Cc1ccc(OCCc2nc(-c3ccc(-c4ccccc4)s3)oc2C)cc1)C(=O)O
- EC50 [6]: 22000 pM
- EC50 [2]: 4500 pM
- Activity [4]: inactive
- Activity [5]: 62%

Structure (SMILES): CCO[C@@H](Cc1ccc(OCc2nc(-c3cccs3)oc2C)cc1)C(=O)O
- EC50 [6]: 26 pM
- Emax [1]: 134%
- EC50 [2]: 1.5 pM
- Emax [3]: 107%
- Activity [4]: inactive
- Activity [5]: 72%

Structure (SMILES): CCO[C@@H](Cc1ccc(OCc2nc(-c3ccc(C)s3)oc2C)cc1)C(=O)O
- Emax [1]: 151%
- EC50 [2]: 0.2 pM
- Emax [3]: 120%
- Activity [4]: inactive
- Activity [5]: 69%
- Activity [7]: 67%

Structure (SMILES): CCO[C@@H](Cc1ccc(OCCc2nc(-c3ccsc3)oc2C)cc1)C(=O)O
- EC50 [6]: 1900 pM
- Emax [1]: 114%
- EC50 [2]: 600 pM
- Emax [3]: 87%
- Activity [4]: inactive
- Activity [5]: 62%

Structure (SMILES): CCO[C@@H](Cc1ccc(OCCc2ccc(OS(C)(=O)=O)cc2)cc1)C(=O)O [TESAGLITAZAR]
- Activity [7]: 55%

Structure (SMILES): CCO[C@@H](Cc1ccc(OCc2nc(-c3ccsc3)oc2C)cc1)C(=O)O
- EC50 [6]: 3000 pM
- Emax [1]: 147%
- EC50 [2]: 2700 pM
- Emax [3]: 99%
- Activity [4]: inactive
- Activity [5]: 70%
